TCR-CD3 inh = human TCR-CD3 binding inhibition. TAMRA-labeled TCR probe fluorescence, biochemical. inhibition, % at 9.4 µM. actives 0.37% (n = 360,000); in the data active = inhibition above about 19%;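 also: recombinant mutant TCR 2C K166C tagged with TAMRA read by polarization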
rCAG binder = binds r(CAG) RNA repeats | AID 651821 | inhibition, % at 3 µM | r(CAG) RNA repeat, TO-PRO-1 dye displacement fluorescence | actives 1.3% (n = 370,000);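 active = inhibition above the plate cutoff, the mean of all test compounds on that plate plus 3 SD, cut at about 35% in these data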;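 also: higher means more dye released from RNA so lower well fluorescence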
mABHD4 FP = inhibits mouse alpha/beta hydrolase domain 4 | inhibition, % at 8.92 µM | AID 720543 | purified mABHD4, FP-Rh probe fluorescence polarization | actives 0.54% (n = 370,000) | Q8VD66;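 active = inhibition exceeding the mean over every tested compound plus 3 SD, cut at about 30% in these data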
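system = mouse ABHD4 enzyme, wild type | medium = HEPES pH 7.0, NaCl, Pluronic buffer | also added = FP-Rh probe | incubation = Enzyme–compound pre-incubation 45 min, then probe 60 min, both 25 °C | technique = fluorescence polarization, excitation 525 nm, emission 598 nm, BODIPY TMR filters | controls = S159A mutant high control, sample median low control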
SIAE primary = blocks human sialic acid acetylesterase; AID 1053197; actives 0.69% (n = 370,000); Q9HAT2; SIAE FP-Rh probe binding, fluorescence polarization; inhibition, % at 9.66 µM;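 active = inhibition above a cutoff: mean of compounds within the control limits plus 3 SD of those, cut at about 17% in these data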
PRMT1 inh = inhibitors of human PRMT1 | Q99873 | recombinant PRMT1, activity-based probe fluorescence polarization | inhibition, % at 2.79 µM | actives 1.3% (n = 370,000) | AID 652257;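 active = inhibition above about 21% made by adding two undisclosed values, limit read from the data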
Target sequence (Q99873 whole entry, looked up): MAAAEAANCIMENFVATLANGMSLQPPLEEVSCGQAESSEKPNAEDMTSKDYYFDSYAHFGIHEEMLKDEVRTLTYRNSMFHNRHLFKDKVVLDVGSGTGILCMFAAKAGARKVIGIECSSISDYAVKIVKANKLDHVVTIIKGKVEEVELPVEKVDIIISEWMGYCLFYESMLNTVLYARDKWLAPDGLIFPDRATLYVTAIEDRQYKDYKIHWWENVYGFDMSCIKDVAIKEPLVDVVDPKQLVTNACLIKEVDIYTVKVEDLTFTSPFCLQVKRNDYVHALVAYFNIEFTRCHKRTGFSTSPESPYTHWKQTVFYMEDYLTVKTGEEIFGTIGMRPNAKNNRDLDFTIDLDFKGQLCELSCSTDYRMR
PRMT1 confirm = PRMT1 (human) inhibition, FP confirmation | recombinant His-PRMT1, activity-based probe fluorescence polarization | AID 687036 | actives 42% (n = 3,300) | shares compounds with PRMT1 inh | inhibition, % at 2.79 µM;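 active = mean inhibition across replicates above the hit cutoff derived for the earlier primary screen, cut at about 22% in these data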
Each line names hits and unclear results; the compound was inactive in the other large screens (follow-up assays come after a bar, where shown). Most compounds without a hit are left out; they make up all but 3.3% or so of the library.

CC(C)NC(=O)C1(C)CCCN1C/C=C/c1ccccc1 (stereo unspecified)	none
O=C(CSc1ccc(-c2cccs2)nn1)c1cccs1	PRMT1 inh 27.9 | PRMT1 confirm inactive
COc1ccc(CN(C)C(=O)[C@H]2O[C@@H](n3ccc(=O)[nH]c3=O)[C@H](O)[C@@H]2O)cc1OC	none
CCCn1c(C)cc(C(=O)COc2ccc(C)nc2[N+](=O)[O-])c1C	none
Cc1cc(C(=O)O[C@@H]2CCC[C@]3(C(=O)N(Cc4ccccc4)c4ccccc43)[C@H]2NC(=O)CCc2ccccc2)no1	none (no result: TCR-CD3 inh)
Cc1c(Cl)cccc1NC(CC(=O)c1ccccc1)C(=O)O (stereo unspecified)	PRMT1 inh 35 | PRMT1 confirm inactive
CCN1CCN(C(=S)c2ccc(OCC(=O)NCc3ccccc3)cc2)CC1	PRMT1 inh 27.0 | PRMT1 confirm 37.7
C[C@H]1C=C(C(=O)NCc2nc3ccccc3[nH]2)O[C@@H](OCCCCO)C1	PRMT1 inh 41.4 | PRMT1 confirm inactive
O=[N+]([O-])c1ccc(NCCCN2CCC(C(O)(c3ccccc3)c3ccccc3)CC2)cc1	none (no result: TCR-CD3 inh)
CCCc1cc(CN2CCOCC2)c(O)c(CN2CCOCC2)c1O	PRMT1 inh 64 | PRMT1 confirm 64
CCS(=O)(=O)c1c([N+](=O)[O-])ncn1C	none
O=C1CC(Sc2ncccn2)C(=O)N1c1ccccc1 (stereo unspecified)	none
COc1cccc(/C=C2\SC(=O)N(CCC(=O)N3CCC(C(=O)O)CC3)C2=O)c1	PRMT1 inh 30 | PRMT1 confirm inactive
COc1ccccc1NC(CC(=O)c1ccccc1)C(=O)OCC(=O)c1ccc(F)cc1 (stereo unspecified)	PRMT1 inh 35 | PRMT1 confirm inactive
Cc1ccc(NC(=O)Cn2sc3nc(C)cc(C)c3c2=O)c(Cl)c1	PRMT1 inh 79.2 | PRMT1 confirm 88.5
Cc1ccc(CN(C)C(=O)c2ccccc2Oc2ccccc2)o1	PRMT1 inh 34 | PRMT1 confirm inactive
Cc1nc(SC2CC(=O)N(c3ccccc3)C2=O)n[nH]1 (stereo unspecified)	PRMT1 inh 50.3 | PRMT1 confirm 62.6
O=C(CSc1nccc(=O)[nH]1)Nc1ccc(F)c(Cl)c1	PRMT1 inh 42 | PRMT1 confirm 30
COc1ccc(/C=C/S(=O)(=O)NCCc2ccccc2)c(CNC(=O)OC(C)(C)C)c1	none (no result: TCR-CD3 inh)
CCOC(=S)SCC(=O)Nc1ncc(C)s1	PRMT1 inh 59 | PRMT1 confirm 46
NC1=NC(=O)CC(C(=O)NCCc2ccccc2)S1 (stereo unspecified)	PRMT1 inh 30 | PRMT1 confirm inactive
COc1ccccc1CNC(=O)c1ccc(NC2=NC3CS(=O)(=O)CC3S2)cc1 (stereo unspecified)	none
O=C(CCNc1ccc(Br)cc1)c1cccc([N+](=O)[O-])c1	PRMT1 inh 28 | PRMT1 confirm 23
CCc1cccc(CC)c1N(COC)C(=O)Cn1cnc2ccccc21	none
COc1ccccc1N1C(=O)CC(Sc2n[nH]c(-c3cccc(C)c3)n2)C1=O (stereo unspecified)	PRMT1 inh 88.1 | PRMT1 confirm 72.5
COc1ccc(NC(=S)N(CCC(C)C)C2CCN(C(C)C)CC2)cc1Cl	PRMT1 inh 54 | PRMT1 confirm 55
CC1(C(=O)NCc2cccc3ccccc23)CCN1Cc1cc2ccccc2o1 (stereo unspecified)	none
COc1ccc(CCNC(=O)c2cc3ccccn3n2)cc1	none (no result: TCR-CD3 inh)
CCOC(=O)c1c(N)sc2c1CCC(C)C2 (stereo unspecified)	none
CCCOC(=O)c1c(NC(=O)CCC(=O)O)sc2c1CCCCC2	none
CC(C)CC1CC(C)(c2csc(NNC(=O)c3ccccc3)n2)OC1=O (stereo unspecified)	PRMT1 inh 41.5 | PRMT1 confirm inactive
CC(C)(C)CSc1nnc(-c2cccnc2)n1Cc1ccccc1	none (no result: TCR-CD3 inh)
S=c1[nH]c2cnc(Cl)nc2[nH]1	PRMT1 inh 43 | PRMT1 confirm 34
Cc1ccc(Cn2cc(CN3[C@@H](CC(C)C)COc4cccc(F)c4S3(=O)=O)nn2)cc1	none (no result: TCR-CD3 inh)
CCC[C@H](CN[C@@H](CNC)[C@H](C)CC)NCCc1cc(C(F)(F)F)cc(C(F)(F)F)c1	none
CCOC(=O)[C@]12CCC=C1N(Cc1ccc(Cl)cc1Cl)C(=O)[C@H](CC(=O)NCc1ccc(C)o1)C2	PRMT1 inh 35 | PRMT1 confirm inactive
Cc1cc[n+](-c2[nH]c(=O)sc2/C=N/N=C(\[O-])c2ccncc2)cc1C	none
CS(=O)(=O)N(CC(=O)NCCSC1CCCCC1)c1ccccc1	none
c1ccc(-c2nc(-c3ccco3)cs2)nc1	PRMT1 inh 51 | PRMT1 confirm inactive
O=C(O)CN1C(=O)/C(=C\C(Br)=C\c2ccccc2)SC1=S	rCAG binder 50, PRMT1 inh 31 | PRMT1 confirm 33
CN(CCOC(=O)c1cc2ccccc2o1)C1CN(Cc2cn(Cc3ccccc3Cl)nn2)S(=O)(=O)C1 (stereo unspecified)	none (no result: TCR-CD3 inh)
O=C(CC(Nc1cccc(Cl)c1Cl)C(=O)O)c1ccccc1 (stereo unspecified)	PRMT1 inh 29 | PRMT1 confirm inactive
COc1ccc(C(=O)Oc2ccc(C(=S)N3CCOCC3)cc2)cc1	PRMT1 inh 57 | PRMT1 confirm inactive
Cc1nnc(SCC2=C(C(=O)O)N3C(=O)C(NC(=O)COc4ccc(F)cc4)C3SC2)s1 (stereo unspecified)	PRMT1 inh 31.3 | PRMT1 confirm 22.8
O=C(O)c1cccc(Nc2cc(Cl)c3nonc3c2[N+](=O)[O-])c1	PRMT1 inh 53.5 | PRMT1 confirm 49.4
O=C(CSc1ncccn1)c1ccccc1Br	PRMT1 inh 57 | PRMT1 confirm 38
COCCCn1c(C)cc(C(=O)CN2c3cccc4cccc(c34)S2(=O)=O)c1C	none
CSCCC(NC(=O)c1ccccc1)C(=O)NCCc1ccc2c(c1)OCCO2 (stereo unspecified)	none
Cc1nc(SCC(=O)c2cccc([N+](=O)[O-])c2)n[nH]1	PRMT1 inh 30.1 | PRMT1 confirm inactive
COC(=O)c1ccc2c(=O)n(CCN3CCOCC3)c(SCC(=O)Nc3ccccc3Cl)nc2c1	PRMT1 inh 27 | PRMT1 confirm 48
COP(=O)(O)C(C)NC(=O)OCc1ccccc1 (stereo unspecified)	none (no result: TCR-CD3 inh)

Bioassay records deposited in PubChem BioAssay by The Scripps Research Institute Molecular Screening Center.
